Reference: ChEMBL document CHEMBL1275331, “Discovery of a novel 5-HT(3) antagonist/5-HT(1A) agonist 3-amino-5,6,7,8-tetrahydro-2-{4-[4-(quinolin-2-yl)piperazin-1-yl]butyl}quinazolin-4(3H)-one (TZB-30878) as an orally bioavailable agent for irritable bowel syndrome” (J Med Chem, 2010)
Activity calls are given as the source filed them. The calls are words filed in the database; no cut-off is given here.

Columns and labels:
Adenosine receptor A2a = Adenosine receptor A2a (Homo sapiens, UniProt P29274); assay: Displacement of [3H]CGS21680 from human recombinant adenosine A2A receptor
[1] = biological target: Beta-1 adrenergic receptor (Homo sapiens, UniProt P08588); assay: Displacement of [3H](-)CGP12177 from human recombinant beta-1 adrenergic receptor
Rattus norvegicus [2] = assay: Effect on 5HT1A receptor-mediated hypothermic effect in rat assessed as change in rectal temperature at 10 mg/kg, iv after 30 mins; type: functional, organism-based; parameters: dose 10 mg/kg
Outline: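 Rats were conditioned over 2 weeks and acclimated to the cage for 1 h before dosing (vehicle: saline with diluted HCl). Rectal temperature was recorded with a thermistor probe inserted 3 cm, before and 30 min after administration. The change in temperature was reported.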

[3] = Drug level in Sprague-Dawley rat blood at 3 mg/kg, po after 4 hrs by HPLC analysis; type: ADME, organism-based; parameters: dose 3 mg/kg, route oral; details: whole blood, read-out: Drug uptake
Outline: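 Total compound concentration was measured in brain and blood at 2, 4 and 8 h after a single oral 3 mg/kg dose. Brain/blood ratio was also derived. Values are mean ± SD of three rats.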

[4] = biological target: T1, 5-hydroxytryptamine receptor 3A (Homo sapiens, UniProt P46098); assay: Displacement of [3H]BRL-43694 from human 5HT3 receptor expressed in HEK293 cells by liquid scintillation counting; type: cell-based
T1 sequence (P46098 whole entry): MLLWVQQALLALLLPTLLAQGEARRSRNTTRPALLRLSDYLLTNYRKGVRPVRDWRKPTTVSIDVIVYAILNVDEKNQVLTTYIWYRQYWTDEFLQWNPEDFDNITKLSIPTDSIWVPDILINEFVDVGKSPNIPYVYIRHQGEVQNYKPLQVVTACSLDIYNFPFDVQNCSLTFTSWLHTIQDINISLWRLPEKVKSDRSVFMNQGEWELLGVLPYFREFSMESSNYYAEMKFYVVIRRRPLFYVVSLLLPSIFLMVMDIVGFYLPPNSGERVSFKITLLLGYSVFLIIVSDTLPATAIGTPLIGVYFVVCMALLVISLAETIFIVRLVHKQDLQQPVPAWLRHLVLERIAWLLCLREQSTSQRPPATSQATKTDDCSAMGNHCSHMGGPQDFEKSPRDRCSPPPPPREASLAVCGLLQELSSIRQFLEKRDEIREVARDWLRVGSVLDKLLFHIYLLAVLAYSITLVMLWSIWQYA
Outline: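 HEK-293 membranes expressing human 5-HT3 were incubated with 0.5 nmol/L [3H]BRL-43694 (final) for 60 min at 25 °C. Buffer: 50 mM Tris-HCl, 5 mM MgCl2, 1 mM EDTA, pH 7.5. Compound came from 270 μmol/L DMSO stock, diluted in buffer. Filtration was through GF/B presoaked in 0.5% polyethyleneimine, with two cold Tris washes. Run in duplicate or triplicate; percent inhibition calculated.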

[5] = biological target: Muscarinic acetylcholine receptor M2 (Homo sapiens, UniProt P08172); assay: Displacement of [3H]AF-DX384 from human recombinant muscarinic M2 receptor
[6] = biological target: Sodium-dependent noradrenaline transporter (Homo sapiens, UniProt P23975); assay: Displacement of [3H]nisoxetine from human recombinant NET
[7] = biological target: T2, 5-hydroxytryptamine receptor 3A (Cavia porcellus) (UniProt O70212); assay: Inhibition of 5HT3 receptor-mediated contraction of guinea pig ileum at 1 umol/L after 20 mins relative to control; type: tissue-based
T2 sequence (whole entry): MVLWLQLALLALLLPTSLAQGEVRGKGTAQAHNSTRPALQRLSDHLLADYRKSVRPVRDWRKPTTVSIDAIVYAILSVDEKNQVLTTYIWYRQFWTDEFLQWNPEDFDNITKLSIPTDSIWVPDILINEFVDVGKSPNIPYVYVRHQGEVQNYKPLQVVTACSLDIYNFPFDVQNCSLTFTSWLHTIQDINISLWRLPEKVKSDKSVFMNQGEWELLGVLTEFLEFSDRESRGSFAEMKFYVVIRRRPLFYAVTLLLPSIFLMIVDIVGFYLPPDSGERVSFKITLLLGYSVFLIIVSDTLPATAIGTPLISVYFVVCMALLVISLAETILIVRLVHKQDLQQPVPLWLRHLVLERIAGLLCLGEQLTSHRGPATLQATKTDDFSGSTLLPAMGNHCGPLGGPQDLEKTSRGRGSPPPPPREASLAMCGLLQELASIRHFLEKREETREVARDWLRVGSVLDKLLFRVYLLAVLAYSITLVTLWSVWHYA
Outline: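 Ileum strips in Tyrode solution at 37 °C, gassed 5% CO2/95% O2, isotonic contractions under 1 g load. After at least 3 stable contractions to 10 μM 2-methyl-5-HT, tissue exposed to compound or DMSO vehicle for 20 min, then 10 μM 2-methyl-5-HT re-added; contraction expressed as % inhibition of control.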

D(1A) dopamine receptor = D(1A) dopamine receptor (Homo sapiens, UniProt P21728); assay: Displacement of [3H]SCH23390 from human recombinant dopamine D1 receptor
[8] = biological target: T1, 5-hydroxytryptamine receptor 3A; assay: Displacement of [3H]BRL-43694 from human recombinant 5HT3 receptor
[9] = biological target: T3, 5-hydroxytryptamine receptor 1A (Homo sapiens) (UniProt P08908); assay: Agonist activity at human cloned 5HT1A receptor expressed in CHO cells assessed as stimulation of [35S]GTPgammaS binding at 900 uL after 30 mins by liquid scintillation counting; type: functional, cell-based
T3 sequence (whole entry): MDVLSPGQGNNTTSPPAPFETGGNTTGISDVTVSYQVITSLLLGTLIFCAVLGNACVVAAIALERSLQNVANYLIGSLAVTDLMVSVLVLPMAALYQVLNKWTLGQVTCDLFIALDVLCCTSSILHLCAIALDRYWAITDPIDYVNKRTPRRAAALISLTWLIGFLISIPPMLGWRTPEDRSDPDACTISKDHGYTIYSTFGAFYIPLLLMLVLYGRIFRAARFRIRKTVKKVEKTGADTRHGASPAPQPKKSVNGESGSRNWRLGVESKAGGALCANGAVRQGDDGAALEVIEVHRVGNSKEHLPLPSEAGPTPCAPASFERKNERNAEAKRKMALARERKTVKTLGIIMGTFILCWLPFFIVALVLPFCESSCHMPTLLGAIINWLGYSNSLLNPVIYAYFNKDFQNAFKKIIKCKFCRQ
Outline: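 Membranes from CHO cells expressing human 5-HT1A were diluted in 20 mM HEPES/3 mM MgCl2/120 mM NaCl, pH 7.4. They were preincubated with 20 μM GDP and test drug for 20 min at 30 °C, then held on ice for 15 min. [35S]GTPγS (100 pM) was added for 30 min at 30 °C. Samples were filtered, washed with cold HEPES/MgCl2 buffer, and bound radioactivity counted; EC50 and Emax reported.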

Rattus norvegicus [10] = assay: […] activity in rat assessed as inhibition of 5HT-induced bradycardia at 10 ug/kg, iv by von Benzold-Jarisch reflex assay; type: functional
Rattus norvegicus [11] = assay: Reduction in wrap restraint stress-induced defecation in WAY-100635-treated rat diarrhea-predominant irritable bowel syndrome model at 0.3 to 3 mg/kg, ip administered 20 mins following addition of 5HT1A receptor antagonist WAY-100635; type: functional, organism-based
Outline: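 Rats received saline (with diluted HCl) or WAY-100635 sc; 20 min later compound or vehicle ip. Five minutes after, lightly anesthetized rats were wrapped for 1 h and feces counted. n = 8 per group, mean (SD); Wilcoxon and nonparametric Dunnett's tests.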

Sequence of Sodium-dependent noradrenaline transporter (P23975 whole entry): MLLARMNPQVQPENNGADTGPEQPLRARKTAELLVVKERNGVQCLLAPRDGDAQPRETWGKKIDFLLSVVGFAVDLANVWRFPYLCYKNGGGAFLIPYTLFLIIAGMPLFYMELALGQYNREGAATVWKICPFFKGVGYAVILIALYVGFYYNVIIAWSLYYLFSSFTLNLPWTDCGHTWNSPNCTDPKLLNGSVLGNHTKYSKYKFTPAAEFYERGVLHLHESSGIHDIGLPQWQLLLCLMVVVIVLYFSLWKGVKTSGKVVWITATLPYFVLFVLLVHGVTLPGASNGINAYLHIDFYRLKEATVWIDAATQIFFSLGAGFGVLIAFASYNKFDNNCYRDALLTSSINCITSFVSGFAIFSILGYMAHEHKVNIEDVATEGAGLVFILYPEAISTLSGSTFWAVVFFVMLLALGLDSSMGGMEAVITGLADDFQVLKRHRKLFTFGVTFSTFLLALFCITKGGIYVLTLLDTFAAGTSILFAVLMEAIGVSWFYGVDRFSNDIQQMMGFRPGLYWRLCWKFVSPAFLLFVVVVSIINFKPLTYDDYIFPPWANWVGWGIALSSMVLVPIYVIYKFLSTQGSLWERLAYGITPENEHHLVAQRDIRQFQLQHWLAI
Sequence of Muscarinic acetylcholine receptor M2 (P08172 whole entry): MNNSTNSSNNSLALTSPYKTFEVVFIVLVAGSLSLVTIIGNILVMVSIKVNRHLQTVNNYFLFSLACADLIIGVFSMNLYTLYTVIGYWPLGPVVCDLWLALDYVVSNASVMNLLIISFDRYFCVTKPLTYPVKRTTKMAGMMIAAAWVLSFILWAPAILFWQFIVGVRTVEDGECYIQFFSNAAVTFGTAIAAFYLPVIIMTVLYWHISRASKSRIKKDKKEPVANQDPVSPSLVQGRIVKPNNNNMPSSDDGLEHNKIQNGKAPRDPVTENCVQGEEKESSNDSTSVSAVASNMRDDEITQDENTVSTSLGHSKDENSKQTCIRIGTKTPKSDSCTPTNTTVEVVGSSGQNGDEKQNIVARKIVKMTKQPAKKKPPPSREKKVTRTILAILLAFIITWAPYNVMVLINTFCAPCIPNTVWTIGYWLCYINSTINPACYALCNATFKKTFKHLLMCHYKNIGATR
Sequence of Adenosine receptor A2a (P29274 whole entry): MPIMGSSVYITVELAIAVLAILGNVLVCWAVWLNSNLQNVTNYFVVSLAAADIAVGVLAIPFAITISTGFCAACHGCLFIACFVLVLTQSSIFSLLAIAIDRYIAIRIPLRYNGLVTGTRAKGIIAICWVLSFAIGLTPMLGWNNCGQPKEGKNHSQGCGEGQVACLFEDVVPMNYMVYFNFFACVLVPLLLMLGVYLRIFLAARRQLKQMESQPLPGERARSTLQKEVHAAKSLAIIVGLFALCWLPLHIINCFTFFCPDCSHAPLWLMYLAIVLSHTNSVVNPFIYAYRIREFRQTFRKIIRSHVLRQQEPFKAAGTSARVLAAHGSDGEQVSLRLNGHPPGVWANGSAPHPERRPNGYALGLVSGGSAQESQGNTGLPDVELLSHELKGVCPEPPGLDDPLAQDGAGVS
Sequence of Beta-1 adrenergic receptor (P08588 whole entry): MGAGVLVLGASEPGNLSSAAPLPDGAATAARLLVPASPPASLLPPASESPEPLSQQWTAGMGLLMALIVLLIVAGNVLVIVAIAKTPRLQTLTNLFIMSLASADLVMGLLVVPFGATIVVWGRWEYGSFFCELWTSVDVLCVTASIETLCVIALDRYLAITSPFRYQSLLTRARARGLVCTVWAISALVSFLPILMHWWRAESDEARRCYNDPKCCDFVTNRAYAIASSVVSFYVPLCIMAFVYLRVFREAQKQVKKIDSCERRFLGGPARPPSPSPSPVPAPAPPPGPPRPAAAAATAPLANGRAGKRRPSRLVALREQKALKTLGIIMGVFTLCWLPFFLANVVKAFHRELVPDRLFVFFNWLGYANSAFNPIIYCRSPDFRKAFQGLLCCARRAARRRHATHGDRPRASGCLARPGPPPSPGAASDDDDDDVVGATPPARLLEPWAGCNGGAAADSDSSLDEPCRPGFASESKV
Sequence of D(1A) dopamine receptor (P21728 whole entry): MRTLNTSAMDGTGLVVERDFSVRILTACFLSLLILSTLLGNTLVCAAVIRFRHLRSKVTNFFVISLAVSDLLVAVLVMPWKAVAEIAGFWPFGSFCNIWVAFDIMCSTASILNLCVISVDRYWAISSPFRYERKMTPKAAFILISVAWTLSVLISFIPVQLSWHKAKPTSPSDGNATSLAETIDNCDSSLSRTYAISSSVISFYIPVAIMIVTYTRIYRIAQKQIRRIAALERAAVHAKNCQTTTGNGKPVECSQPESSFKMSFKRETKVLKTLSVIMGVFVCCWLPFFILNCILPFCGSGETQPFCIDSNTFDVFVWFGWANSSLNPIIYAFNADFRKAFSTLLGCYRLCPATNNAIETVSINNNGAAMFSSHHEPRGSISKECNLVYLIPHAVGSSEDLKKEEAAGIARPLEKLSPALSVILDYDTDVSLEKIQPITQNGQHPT

IC50 (Adenosine receptor A2a): > 1 µM | IC50 [1]: > 1 µM | concentration at 4 h [3]: 16.8 nM | IC50 [4]: 0.0089 µM | IC50 [5]: > 1 µM | IC50 [6]: > 1 µM | inhibition [7]: 96.8% | IC50 (D(1A) dopamine receptor): > 1 µM | IC50 [8]: > 0.00893 µM | Emax [9]: 99.8%
SMILES: Nn1c(CCCCN2CCN(c3ccc4ccccc4n3)CC2)nc2c(c1=O)CCCC2
deltaT (Rattus norvegicus [2]): -1.4 °C | inhibition in vivo at 0.01 mg/kg (Rattus norvegicus [10]): ≤ 64% | inhibition (Rattus norvegicus [11]): inactive
